Results: ChEMBL document CHEMBL1154402, “Antiviral effect of orally administered (-)-beta-D-2-aminopurine dioxolane in woodchucks with chronic woodchuck hepatitis virus infection” (Antimicrob Agents Chemother, 2007)
Blank lines part the entries; values can stand above or below the compound they belong to.

Assays:
[1] = tested on: Woodchuck hepatitis virus; test: Antiviral activity against woodchuck hepatitis virus infected woodchucks assessed as log reduction of serum viral DNA per ml of serum after 4 weeks; format: functional
[2] = Oral bioavailability in mouse; format: ADME, organism-based; conditions: in vivo
[3] = AUC (0 to infinity) in orally dosed mouse; format: ADME, organism-based; design: route oral, time infinity; conditions: plasma, po
[4] = AUC (0 to infinity) in iv dosed mouse; format: ADME, organism-based; design: route intravenous, time infinity; conditions: plasma
Mus musculus = test: Terminal elimination half life in orally dosed mouse assessed as 9-(beta-D-1,3-dioxolan-4-yl)guanine; format: ADME, organism-based; conditions: in vivo, po
Rhesus monkey = test: Terminal elimination half life in orally dosed monkey assessed as 9-(beta-D-1,3-dioxolan-4-yl)guanine; format: ADME, organism-based, Macaca mulatta; conditions: in vivo, po
Marmota monax [5] = test: Cmax in woodchuck hepatitis virus-negative woodchucks assessed as 9-(beta-D-1,3-dioxolan-4-yl)guanine at 33.3 mg/kg iv followed by after 4 weeks washout period administered 33.3 mg/kg, po; format: ADME, organism-based; conditions: in vivo, 672 h
Outline: (§1)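 Three WHV-negative adult woodchucks got a 33.3 mg/kg iv bolus, with one saline control. After a 4-week washout the same three got 33.3 mg/kg orally. Blood was drawn predose and at 0.25–24 h. Serum APD and DXG were measured by HPLC-UV (LOQ 0.2 µM) and analysed noncompartmentally. AUC0-∞ used the trapezoidal rule, extrapolated by Clast/λz.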

Marmota monax [6] = test: AUC (0 to infinity) in woodchuck hepatitis virus-negative woodchucks assessed as 9-(beta-D-1,3-dioxolan-4-yl)guanine at 33.3 mg/kg, iv administered as single dose; format: ADME, organism-based, Plasma; design: time infinity, dose 33.3 mg/kg, route intravenous; conditions: in vivo; outline: as §1
Marmota monax [7] = test: AUC (0 to infinity) in woodchuck hepatitis virus -negative woodchucks assessed as 9-(beta-D-1,3-dioxolan-4-yl)guanine at 33.3 mg/kg, iv administered as single dose followed by dose of 33.3 mg/kg, po after 4 weeks washout period; format: ADME, organism-based, Plasma; conditions: in vivo, 672 h; outline: as §1
Marmota monax [8] = test: Terminal elimination half life in woodchuck hepatitis virus-negative woodchucks assessed as 9-(beta-D-1,3-dioxolan-4-yl)guanine at 33.3 mg/kg, iv administered as single dose; format: ADME, organism-based; design: dose 33.3 mg/kg, route intravenous; conditions: in vivo; outline: as §1
Marmota monax [9] = test: Terminal elimination half life in woodchuck hepatitis virus -negative woodchucks assessed as 9-(beta-D-1,3-dioxolan-4-yl)guanine at 33.3 mg/kg, iv administered as single dose followed by dose of 33.3 mg/kg, po after 4 weeks washout period; format: ADME, organism-based; conditions: in vivo, 672 h; outline: as §1
Marmota monax [10] = test: Cmax in woodchuck hepatitis virus-negative woodchucks assessed as 9-(beta-D-1,3-dioxolan-4-yl)guanine at 33.3 mg/kg, iv administered as single dose; format: ADME, organism-based; design: dose 33.3 mg/kg, route intravenous; conditions: in vivo; outline: as §1
[11] = tested on: Woodchuck hepatitis virus; test: Antiviral activity against woodchuck hepatitis virus infected woodchucks assessed as log reduction of serum viral DNA per ml of serum after 12 weeks; format: functional

SMILES: Nc1ccn([C@H]2C[C@H](O)[C@@H](CO)O2)c(=O)n1 [DOXECITINE]
Activity [1]: 2

SMILES: CCCCCCCCCCCCCCCCOCCCOP(=O)(O)OCCOCn1cnc2c(=O)[nH]c(N)nc21
Activity [1]: 1.4

SMILES: Nc1ncnc2c1ncn2[C@H]1C[C@H](O)[C@@H](CO)O1 [DEOXYADENOSINE]
Activity [1]: 1.5

bioavailability [2]: 114%
AUC(0-inf) [3]: 930 µM·h
AUC(0-inf) [4]: 818 µM·h
beta t1/2 (Mus musculus): 1 h
beta t1/2 (Rhesus monkey): 1.5 h
Cmax (Marmota monax [5]): 20.3 µM
AUC (Marmota monax [6]): 146.2 µM·h
AUC (Marmota monax [7]): 309.7 µM·h
beta t1/2 (Marmota monax [8]): 3.7 h
beta t1/2 (Marmota monax [9]): 12.1 h
Cmax (Marmota monax [10]): 24.6 µM
SMILES: Nc1nc2c(ncn2[C@H]2CO[C@@H](CO)O2)c(=O)[nH]1

SMILES: CC(C)(C)C(=O)OCOP(=O)(COCCn1cnc2c(N)ncnc21)OCOC(=O)C(C)(C)C [ADEFOVIR DIPIVOXIL]
Activity [1]: 1.8
Activity [11]: >2.5

SMILES: Cc1cn([C@@H]2C[C@@H](O)[C@H](CO)O2)c(=O)[nH]c1=O [TELBIVUDINE]
Activity [1]: 7

SMILES: Nc1nc(=O)n([C@@H]2CS[C@H](CO)O2)cc1F [EMTRICITABINE]
Activity [1]: 4.9
